Shown are actives, neighbours in structure and some others; about 1.5% of the full set was active somewhere.
CHT inh: inhibitors of human choline transporter CHT | High affinity choline transporter 1 (Homo sapiens), Q9GZV3 | CHT-expressing cells, membrane potential dye, choline response; stronger effect = lower value | B-score at 10 µM | hit rate 0.86% among 310,000 | AID 488975, 2010;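 active = B-score over 3 SD under the library average, and starting fluorescence ratio not unusually high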;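 note: choline stimulus applied at its EC90 after an EC20 pre-addition; B-score computed on integrated fluorescence ratio after choline addition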
VLA-4 inh: inhibition in human VLA-4 binding assay, primary screen, VLA-4 allosteric modulator project, MLPCN library, flow cytometry, VLA-4 expressing cells | hit rate 0.2% among 330,000 | AID 2557, 2010 | inhibition, % (about 7 µM as worked out from the volumes in the protocol) | ligand binding flow cytometry; in the data active = inhibition above about 50%
Target sequence (P13612 whole entry, looked up): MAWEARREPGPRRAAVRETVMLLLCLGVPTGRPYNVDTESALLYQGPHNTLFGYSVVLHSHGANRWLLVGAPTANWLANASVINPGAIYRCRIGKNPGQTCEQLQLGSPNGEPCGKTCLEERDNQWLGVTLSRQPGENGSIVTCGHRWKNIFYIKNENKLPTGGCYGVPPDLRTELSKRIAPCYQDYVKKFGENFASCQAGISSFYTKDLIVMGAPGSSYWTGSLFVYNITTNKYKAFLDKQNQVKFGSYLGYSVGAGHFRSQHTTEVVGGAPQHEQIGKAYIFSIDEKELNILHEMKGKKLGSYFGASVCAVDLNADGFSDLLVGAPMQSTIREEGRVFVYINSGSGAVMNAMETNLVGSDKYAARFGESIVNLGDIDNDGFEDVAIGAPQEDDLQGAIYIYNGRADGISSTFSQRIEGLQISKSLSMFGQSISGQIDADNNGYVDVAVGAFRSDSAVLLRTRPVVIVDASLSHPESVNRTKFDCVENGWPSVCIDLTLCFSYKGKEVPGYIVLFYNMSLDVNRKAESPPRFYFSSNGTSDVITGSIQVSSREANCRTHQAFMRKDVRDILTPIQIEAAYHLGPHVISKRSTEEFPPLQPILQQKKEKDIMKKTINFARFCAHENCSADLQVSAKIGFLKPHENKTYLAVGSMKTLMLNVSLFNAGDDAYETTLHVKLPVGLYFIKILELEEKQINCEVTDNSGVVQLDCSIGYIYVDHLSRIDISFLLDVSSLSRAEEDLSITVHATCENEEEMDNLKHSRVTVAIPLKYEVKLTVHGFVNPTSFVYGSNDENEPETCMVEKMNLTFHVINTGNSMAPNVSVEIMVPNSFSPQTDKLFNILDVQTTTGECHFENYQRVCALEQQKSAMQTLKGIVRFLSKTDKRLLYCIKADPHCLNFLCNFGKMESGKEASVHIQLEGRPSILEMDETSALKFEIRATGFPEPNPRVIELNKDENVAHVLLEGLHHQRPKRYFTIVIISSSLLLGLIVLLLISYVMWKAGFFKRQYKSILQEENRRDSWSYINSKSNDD
T cell modulator: modulators of CD8 T cell-vesicle binding, primary screen, mouse 2C CD8+ T cells, flow cytometry; 2C CD8+ T cell-vesicle binding; stronger effect = lower value; response (vesicle binding), % at 7 µM; hit rate 0.068% among 330,000; AID 2052, 2009;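 active = response, share of CD8 T cells binding vesicles, and their 90th percentile fluorescence all below set limits, cut at about 80% in these data, passing the limit was not always enough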;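 note: values below 100% mean blocked vesicle binding to the CD8+ T cells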
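Assay system – 2C mouse CD8+ T cells · Also added – QL9-loaded Drosophila micro-vesicles · Timing – Cell–vesicle co-incubation 1.5 h at 37 °C, staining 20 min on ice · Signal – flow cytometry of vesicle-bound cells · Measure – percent CD8+ FL2 mean versus row control · Controls – Peptide-free naked vesicles (low) and QL9 vesicles with 0.7% DMSO vehicle (high)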
CHT allo act: CHT positive allosteric modulators, primary screen, cell-based, membrane potential dye, choline EC20; CHT-expressing cells; stronger effect = higher value; LV-AA mutant CHT in HEK293 cells; High affinity choline transporter 1 (Homo sapiens), Q9GZV3; B-score at 10 µM; hit rate 0.49% among 310,000;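 active = initial fluorescence not abnormally high and integrated response B-score, plate-corrected, over 3 SD above library mean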
VLA-4 allo CP: retest of VLA-4 allosteric modulators, confirmation, cell-based, cherry-picked plates, U937, HUTS-21 LIBS antibody; shares compounds with VLA-4 inh; U937 cells, HUTS-21 LIBS mAb binding, flow cytometry; LDV ligand present at threefold Kd; inhibition, % at 6.7 µM; hit rate 2% among 1,300; AID 2813, 2010; in the data active = inhibition above about 40%
Numbers stand for hits; 0 = inactive; - = no result given.

SMILES	CHT inh	VLA-4 inh	T cell modulator	CHT allo act	VLA-4 allo CP
CN1C(=O)C(C)(C)c2cc(S(=O)(=O)N3CCN(c4ccccc4F)CC3)ccc21	0	0	0	0	0
CCOc1ccc(N(CC(=O)Nc2cc(OC)cc(OC)c2)S(=O)(=O)c2c(C)[nH]c(=O)[nH]c2=O)cc1	0	0	0	0	-
O=C(Nc1ccc(N2CCOCC2)cc1)C1CCCCC1	0	0	0	0	-
O=C(Cc1ccc(Br)cc1)OCC(=O)c1ccc[nH]1	-	0	0	-	-
Cc1ccc(C)c(N(CC(=O)N2CCCC2)S(C)(=O)=O)c1	0	0	0	0	-
Nc1cc(-c2ccc(Br)cc2)nn1S(=O)(=O)c1cccc2nsnc12	0	49.9	0	0	0
CCCc1ccc(OCCNC(=O)CC)cc1	0	50.8	0	0	0
COC(=O)[C@]1(Cc2ccccc2)N[C@H](CN(C)S(=O)(=O)c2ccc(C(F)(F)F)cc2)[C@@H]2C(=O)N(Cc3ccccc3)C(=O)[C@@H]21	-	0	0	-	0
CCOC(=O)C1=C(N)Oc2cc(C)n(CCc3ccc(OC)c(OC)c3)c(=O)c2C1c1cccnc1 (centres undefined)	0	0	0	0	-
CCCc1nc2ccccc2c(=O)n1/N=C/c1ccccc1O	0	91	0	0	0
COC(=O)c1cc(-c2ccc(C)o2)nc2ccccc12	0	0	0	0	0
O=C(CCCCCNC(=O)N1CCn2c1nc1ccccc12)NCc1ccccc1Cl	0	0	0	0	-
Cn1c2ccccc2c2ncn(Cc3ccco3)c(=O)c21	0	55.3	0	0	0
CC(C)C(NS(=O)(=O)c1ccc2c(c1)oc(=O)n2C)C(=O)N1CCN(c2ccccc2F)CC1 (centres undefined)	0	53	0	0	0
CCN(C[C@H]1N[C@@](Cc2ccccc2)(C(=O)OC)[C@H]2C(=O)N(Cc3ccccc3)C(=O)[C@@H]12)C(C)=O	-	0	0	-	0
CC(C)C(NC(=O)c1ccccc1F)C(=O)NCc1ccccc1 (centres undefined)	0	51.8	0	0	0
CCn1nnnc1SCC(=O)Nc1sc(C)c(C)c1C#N	0	94	0	0	0
CCOc1ccc(N(CC(=O)Nc2ccc(C)c(C)c2)S(=O)(=O)c2c(C)[nH]c(=O)[nH]c2=O)cc1	0	0	0	0	0
CCOC(=O)N1CCN(S(=O)(=O)c2cc(-c3nn4c(C)nnc4c4ccccc34)ccc2C)CC1	0	0	0	0	0
O=C1Cc2cc(S(=O)(=O)N3CCNCC3)ccc2N1	-	0	0	-	0
CCSc1nnc2c(n1)OC1(CCCC1)Nc1ccccc1-2	0	55.4	0	0	0
Cc1ccc(-c2nn3c(C)nnc3c3ccccc23)cc1S(=O)(=O)NCCN1CCOCC1	0	0	0	0	0
CCOc1ccccc1C(=O)OCC(=O)Nc1nnc(-c2ccccc2)o1	0	0	0	0	-
O=[N+]([O-])/C(C(Cl)=C(Cl)Cl)=C(/NC1CC1)Sc1ccccc1	0	0	0	0	-
CCOC(=O)c1c(NC(=O)COC(=O)CNC(=O)c2ccc(Cl)cc2Cl)sc(C(=O)N(C)C)c1C	0	52	0	0	0
SMILES	CHT inh	VLA-4 inh	T cell modulator	CHT allo act	VLA-4 allo CP
COc1cc(OC)c(C(=O)OC(C)C(=O)Nc2cccc(C(F)(F)F)c2)cc1OC (centres undefined)	0	0	0	0	0
Cc1ccc(-n2ncc3c2CC(C)(C)CC3NC(=O)CCc2cccnc2)cc1 (centres undefined)	0	0	0	0	-
CC1(C)CC(NCCN2CCN(C3=CC(=C(C#N)C#N)CC(C)(C)C3)CC2)=CC(=C(C#N)C#N)C1	0	50	0	0	0
COC(=O)[C@]1(Cc2ccccc2)N[C@H](CN(C)S(=O)(=O)c2ccc(C(C)(C)C)cc2)[C@@H]2C(=O)N(Cc3ccccc3)C(=O)[C@@H]21	-	0	0	-	0
COc1cc(NC(=O)C(c2ccccc2)c2ccccc2)c(C(=O)O)cc1OC	0	0	0	0	0
COCCCC1CCN(Cc2nc(-c3ccccc3)no2)CC1	0	0	0	0	0
CCc1ccc(N2C(=O)c3cc(N4CCOCC4)c([N+](=O)[O-])cc3C2=O)cc1	0	0	0	0	0
CCC1CCCCN1C(=O)CSc1nc2ncccc2[nH]1 (centres undefined)	0	0	0	0	-
CC(Oc1cccc(Cl)c1)C(=O)Nc1nc(-c2ccccn2)cs1 (centres undefined)	0	53	0	0	0
CCC(C)Sc1ccc([C@H]2N[C@@](Cc3ccccc3)(C(=O)OC)[C@H]3C(=O)N(C)C(=O)[C@@H]23)cc1 (some centres undefined)	0	0	0	0	-
COCCNC(=O)c1ccccc1NC(=O)COc1ccccc1	0	0	0	0	0
COc1ccc([C@H]2C(C(=O)O)=C[C@@H](C(C)(C)C)N2S(=O)(=O)c2ccccc2)cc1	-	0	0	-	0
Cc1ccc(C)c(C(=O)CCC(=O)Nc2ccc(N3CCN(C)CC3)cc2C)c1	-	0	0	-	-
COc1cc(SC)ccc1C(=O)Nc1ncc(Cl)cc1Cl	0	55	0	0	0
O=C(O)CCN1C(=O)c2ccccc2Sc2ncccc21	0	0	0	0	0
COc1cc(/C=C/C(=O)OCC(=O)Nc2c(C)n(C)n(-c3ccccc3)c2=O)ccc1OCC#N	0	60.5	0	0	0
O=[N+]([O-])c1ccc(COc2cccc(CNc3ccc(Br)cc3)c2)cc1	0	0	0	0	-
CCOC(=O)Cc1csc(NC(=O)Nc2cccc(OC)c2)n1	0	0	0	0	-
Cc1ccc(Cl)cc1NC(=O)CN1CCN(S(=O)(=O)N2CCC(C)CC2)CC1	0	0	0	0	-
CC12CCC3c4ccc(O)cc4CCC3C1CCC2=O (centres undefined)	0	54.5	0	0	0
Cn1c(NC(=S)Nc2ccccc2)nc2ccccc21	0	0	0	0	0
COC(=O)C(Cc1cnc[nH]1)NC(=O)C1CCC(=O)N1 (centres undefined)	0	58	0	0	0
COc1ccc(CN2CCNC(=O)C2CC(=O)NCCN2CCCCC2=O)c(F)c1 (centres undefined)	0	0	0	0	-
O=C1/C(=C\c2ccc(Br)cc2)SC(=S)N1NS(=O)(=O)c1ccccc1	0	0	0	0	-
Cn1c(CC(=O)Nc2ccccc2)cc2ccccc21	0	0	0	0	-
SMILES	CHT inh	VLA-4 inh	T cell modulator	CHT allo act	VLA-4 allo CP
CCc1ncc(CN2CCCCC2C(=O)Nc2ccc(Oc3ccccc3)nc2)cn1 (centres undefined)	0	0	0	0	-
COc1ccc(C(=O)COC(=O)c2cccc(-n3cnnn3)c2)c(OC)c1	0	0	0	0	-
Cc1ccc2cccc(NS(=O)(=O)c3ccccc3)c2n1	0	0	0	0	-
O=[N+]([O-])c1cc2c(cc1C=Nc1ccccc1)OCO2	0	50.2	0	0	0
CCOc1ccc(CN2CCN(CC(O)Cn3c4ccccc4c4ccccc43)CC2)cc1 (centres undefined)	0	51	0	0	0
COc1ccccc1-c1sc2ccccc2c1-c1ccc(OCCN2CCOCC2)cc1	-	-	-	-	0
CC(C)(C)c1ccc(NC(=O)C2=CC=CN3CCS(=O)(=O)N=C23)cc1	-	0	0	-	-

Bioassay records as filed in PubChem.
